Test results taken from the EternaBench riboswitch data.

Tested on: MS2 coat protein
Experiment: apparent Kd, MS2 coat protein; higher = weaker binding; RNA-MaP array; theophylline 2 mM where present
How it was run: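 Apparent Kd: the median of filtered binding-curve fits from single clusters. Designs were transcribed on Illumina sequencing-chip clusters by stalled E. coli RNA polymerase and titrated with SNAP-549-labelled MS2 coat protein from 0.7 or 1.5 nM, doubling to 3 µM, in 100 mM Tris-HCl pH 7.5, 80 mM KCl, 4 mM MgCl2, BSA, DTT, yeast tRNA and Tween-20. Each series ran without and then with constant ligand, and green signal was normalised to red-channel RNA signal and control-cluster median Fmax.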

[1] = designed as: OFF switch for theophylline, no ligand
[2] = ligand present: theophylline, designed as: OFF switch for theophylline
[3] = designed as: ON switch for theophylline, no ligand
[4] = ligand present: theophylline, designed as: ON switch for theophylline

AGACAUGAGGAUCACCCAUGUAGUACGGAUACCAGAUCCAGAUGCGUCCCUUGGCAGCUGUAGUACAGCGUUACGUCGCUCAUAG
apparent Kd [1]: 25.2 nM | apparent Kd [2]: 61 nM

AUCGUACCUGAGGAUACCAGCAUGUGAUCAUAACAUGAGGAUCACCCAUGUAAUCAGUGAUGCCCUUGGCAGCUUGGUCGAUACA
apparent Kd [3]: 54.2 nM | apparent Kd [4]: 34.9 nM

AGCAUGUUAUCAGAUACCAGACAUCUUUUUUUACGUAUUACAUGAGGAUCACCCAUGUUGGUCCCUUGGCAGCUGAAAUAUUUCA
apparent Kd [3]: 203 nM | apparent Kd [4]: 31.9 nM

ACGGAGAUUGCUAAAUGUUGGCGAGCGGAUACCAGCCUAUUAUUGGGCCCUUGGCAGCCGACAUGAGGAUCACCCAUGUAAACAA
apparent Kd [3]: 79 nM | apparent Kd [4]: 126 nM

AUACCGAGUGAGUCGUGUUUCUUUUCAGAUACCAGACUUUUCGUUGUCCCUUGGCAGCUGUUUUACAUGAGGAUCACCCAUGUUG
apparent Kd [1]: 18.2 nM | apparent Kd [2]: 25.5 nM

CAGAGCUACCGGGAUACCAGAAUUGGUAUUCCUAUAUUUCUUACAUGAGGAUCACCCAUGUUCCCUUGGCAGCUUGGUAGCUCUG
apparent Kd [1]: 80.9 nM | apparent Kd [2]: 446 nM

AAUGGCGUUGGUGAGGCGGUUAAUGGCGAUACCAGCGUGGAAACACGCCCUUGGCAGCGCCAAAACAUGAGGAUCACCCAUGUUA
apparent Kd [1]: 14.7 nM | apparent Kd [2]: 139 nM

UGUAACAUGAGGAUCACCCAUGUGAGUGAUACCAGACUAGUGUUGGUCCCUUGGCAGCACGCUGGGCGAGUGUGUAGUCUAUGCG
apparent Kd [3]: 92.8 nM | apparent Kd [4]: 120 nM

GGUGGGACUUGUGAUACCAGCCUAAUUCUAAACGAAUUGCACAUGAGGAUCACCCAUGUCGGCCCUUGGCAGCAUGAGUAUUUAU
apparent Kd [3]: 114 nM | apparent Kd [4]: 36.8 nM

AUACCUAAUGUUACAUUUACCUUAUCAGAUACCAGACUUUACGUUGUCCCUUGGCAGCUGUAUCACAUGAGGAUCACCCAUGUUG
apparent Kd [3]: 16 nM | apparent Kd [4]: 15.7 nM

AAAAUAAAUAAAACGCGUAACAUGAAGGAUACCAGCCAGAAAACUGGCCCUUGGCAGCCUCUACAUGAGGAUCACCCAUGUCGCG
apparent Kd [3]: 331 nM | apparent Kd [4]: 29.6 nM

GGGCCCGGGCGCGAGCCCGGGCCCAUUGAUACCAGUGAAUGUGUACGCCCUUGGCAGCGAAUCCUAACAUGAGGAUCACCCAUGU
apparent Kd [3]: 43.3 nM | apparent Kd [4]: 53.8 nM

UGGUCACUAGGAGAUACCAGCCGACAUGAGGAUCACCCAUGUAACCGGCGUCCUCCCUUAGGCCCUUGGCAGCUCGUAGUUGCUC
apparent Kd [1]: 12.2 nM | apparent Kd [2]: 156 nM

UGUAUGUGAUCUGAUACCAGUCCAACUGGUAAAACAUGAGGAUCACCCAUGUAAAAUUGGGACCCUUGGCAGCAGAUCGCAUACU
apparent Kd [3]: 534 nM | apparent Kd [4]: 28.4 nM

ACAUGAGGAUCACCCAUGUCACGGCACGAUACCAGCUGAUCCGGUGGCCCUUGGCAGCGUGACGUUUGGUCCCGCGGAUCACACG
apparent Kd [3]: 75.4 nM | apparent Kd [4]: 38.6 nM

UAUAUAUAUAUUGAUACCAGCAGAGAAAACGUAUAUCCUAACAUGAGGAUCACCCAUGUAUGCCCUUGGCAGCGAUAUAUAUAUA
apparent Kd [1]: 24.3 nM | apparent Kd [2]: 31.4 nM

GCACUACAUGAGGAUCACCCAUGUGCAGAUACCAGAGGUGUAUGCCUCCCUUGGCAGCUGCGUCGCUCUGGCAGCUUGUGGGUUG
apparent Kd [3]: 100 nM | apparent Kd [4]: 153 nM

AUCGUACCUGAUGAUACCAGCAUGUGAUCAUAACAUGAGGAUCACCCAUGUAAUCAGUGAUGCCCUUGGCAGCAUGAUCGGUACA
apparent Kd [3]: 57.3 nM | apparent Kd [4]: 26.3 nM

UGUAUGUGAUGUGAUACCAGUCCAAUACUGGUAACAUGAGGAUCACCCAUGUAAUGAUGGGACCCUUGGCAGCACAUCGCAUACU
apparent Kd [3]: 212 nM | apparent Kd [4]: 111 nM

AGACAUGAGGAUCACCCAUGUAGUACGGAUACCAGAUCCAGAUGCAUCCCUUGGCAGCUGUGGUACAGCGUUACAUCGCUCGUAG
apparent Kd [1]: 20 nM | apparent Kd [2]: 20.6 nM

ACAUGAGGAUCACCCAUGUGCCGUCUUGAUACCAGACCCGAAGUAGUCCCUUGGCAGCAACUACGUGACGGUCGCCCAUGUGUAG
apparent Kd [1]: 14.2 nM | apparent Kd [2]: 24 nM

GCUGUAAGUGCAGAUACCAGCAGGUGAUAUUUCUAAUGACAUGAGGAUCACCCAUGUAACUGCCCUUGGCAGCUGCACUUACAGC
apparent Kd [3]: 57.6 nM | apparent Kd [4]: 12.9 nM
